Assay [1] can be described thus: Cytotoxicity against human HeLaS3 cells after 24 to 72 hrs by MTT assay. It is filed as functional, cell-based. Conditions: HeLa S3. Put shortly:
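Growth inhibition of HeLa S-3 cells measured by MTT assay; IC50 taken as the drug concentration inhibiting cell growth by 50%. Values are mean ± S.D. of four independent experiments, each run in triplicate.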

The nature of assay [2]: Cell cycle arrest in human HeLaS3 cells assessed as accumulation at G2/M phase at 150 nM after 36 hrs using propidium iodide staining by flow cytometry (reference value: 22.45%). Conditions: HeLa S3. For orientation: Flow cytometry measures light scatter and fluorescence of single cells or particles in a stream.
For assay [3], the species on record is Homo sapiens. Put plainly: Binding affinity to enolase in human HeLaS3 whole cell extract by MALDI/TOF-MS nalaysis.
Assay [4] can be described thus: Cell cycle arrest in human HeLaS3 cells assessed as accumulation at S phase at 150 nM after 36 hrs using propidium iodide staining by flow cytometry (reference value: 19.62%). Conditions: HeLa S3.
Assay [5] in a line: Cell cycle arrest in human HeLaS3 cells assessed as accumulation at S phase at 150 nM after 12 hrs using propidium iodide staining by flow cytometry (reference value: 19.62%). Conditions: HeLa S3.
For assay [6], the species on record is Homo sapiens. Put plainly: Binding affinity to alpha-tubulin in human HeLaS3 whole cell extract by MALDI/TOF-MS nalaysis.
Assay [7] is described as follows: Cell cycle arrest in human HeLaS3 cells assessed as accumulation at G1 phase at 150 nM after 24 hrs using propidium iodide staining by flow cytometry (reference value: 56.42%). Conditions: HeLa S3.
Assay [8] is described as follows: Cell cycle arrest in human HeLaS3 cells assessed as accumulation at G1 phase at 150 nM after 48 hrs using propidium iodide staining by flow cytometry (reference value: 56.42%). Conditions: HeLa S3.
Assay [9] in a line: Cell cycle arrest in human HeLaS3 cells assessed as accumulation at G1 phase at 150 nM after 12 hrs using propidium iodide staining by flow cytometry (reference value: 56.42%). Conditions: HeLa S3.
Assay [10] deals with HeLa S3. Put plainly: Induction of apoptosis in human HeLaS3 cells assessed as DNA fragmentation at 150 to 1000 nM after 48 hrs by electrophoresis analysis. It is filed as functional, cell-based. The method, boiled down:
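HeLa S-3 cells exposed to 0–1000 nM for 48 h; genomic DNA extracted and run on a 2% agarose gel next to a 100 bp ladder to look for fragmentation.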

Assay [11] in a line: Cell cycle arrest in human HeLaS3 cells assessed as accumulation at S phase at 150 nM after 24 hrs using propidium iodide staining by flow cytometry (reference value: 19.62%). Conditions: HeLa S3.
The nature of assay [12]: Cell cycle arrest in human HeLaS3 cells assessed as accumulation at sub-G1 phase at 150 nM after 36 hrs using propidium iodide staining by flow cytometry (reference value: 1.51%). Conditions: HeLa S3.
The nature of assay [13]: Cell cycle arrest in human HeLaS3 cells assessed as accumulation at G2/M phase at 150 nM after 24 hrs using propidium iodide staining by flow cytometry (reference value: 22.45%). Conditions: HeLa S3.
Assay [14] in a line: Cell cycle arrest in human HeLaS3 cells assessed as accumulation at S phase at 150 nM after 48 hrs using propidium iodide staining by flow cytometry (reference value: 19.62%). Conditions: HeLa S3.
In assay [15] the test system is HeLa S3. Put plainly: Induction of apoptosis in human HeLaS3 cells assessed as increase of activated caspase 3 level by Western blot analysis. Conditions: TDE = time-dependent effect. It is filed as functional, cell-based. Put shortly:
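Cleaved caspase-3 detected by Western blot of HeLa S-3 cell extracts after 6, 12, 24 or 48 h treatment; untreated extract as control, β-actin as loading control.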
Background: Immunoblotting shows a protein as a band on a membrane.

A short description of assay [16]: Cell cycle arrest in human HeLaS3 cells assessed as accumulation at sub-G1 phase at 150 nM after 24 hrs using propidium iodide staining by flow cytometry (reference value: 1.51%). Conditions: HeLa S3.
Assay [17] concerns HeLa S3. Put plainly: Induction of apoptosis in human HeLaS3 cells assessed as chromatin condensation at 150 to 1000 nM after 48 hrs using Hoechst 33342 staining by confocal laser microscopic analysis. The assay is classed as functional, cell-based. Put shortly: (§1)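 HeLa S-3 cells treated with 0, 150, 300 or 1000 nM for 48 h, then nuclei stained with Hoechst 33342 and examined by fluorescence microscopy for chromatin condensation and fragmented nuclei.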

Assay [18] can be described thus: Cell cycle arrest in human HeLaS3 cells assessed as accumulation at G2/M phase at 150 nM after 12 hrs using propidium iodide staining by flow cytometry (reference value: 22.45%). Conditions: HeLa S3.
The subject of assay [19] is HeLa S3. The experiment in a line: Induction of apoptosis in human HeLaS3 cells assessed as fragmented nuclei at 150 to 1000 nM after 48 hrs using Hoechst 33342 staining by confocal laser microscopic analysis. It is filed as functional, cell-based. The method, boiled down: as §1
Assay [20] in a line: Cell cycle arrest in human HeLaS3 cells assessed as accumulation at sub-G1 phase at 150 nM after 48 hrs using propidium iodide staining by flow cytometry (reference value: 1.51%). Conditions: HeLa S3.
A short description of assay [21]: Cell cycle arrest in human HeLaS3 cells assessed as accumulation at G2/M phase at 150 nM after 48 hrs using propidium iodide staining by flow cytometry (reference value: 22.45%). Conditions: HeLa S3.
A short description of assay [22]: Cell cycle arrest in human HeLaS3 cells assessed as accumulation at sub-G1 phase at 150 nM after 12 hrs using propidium iodide staining by flow cytometry (reference value: 1.51%). Conditions: HeLa S3.
A short description of assay [23]: Cell cycle arrest in human HeLaS3 cells assessed as accumulation at G1 phase at 150 nM after 36 hrs using propidium iodide staining by flow cytometry (reference value: 56.42%). Conditions: HeLa S3.

Calls of active or inactive are those of the source. The calls are words filed in the database; no cut-off is given here. A value given as a limit tells only on which side of the number the result lay.

As to `COc1cc(CNc2cc3c(cn2)[nH]c2ccccc23)cc(OC)c1`, in assay [1], the half-maximal inhibitory concentration (IC50) (commonly the concentration that gives 50% inhibition) was determined as 1.7 µM.

`Oc1ccccc1CNc1nccc2c1[nH]c1ccccc12` came in with an IC50 in assay [1] of 19 µM.

In the case of `COc1cc(CNc2cc3c(cn2)[nH]c2ccccc23)cc(OC)c1OC`, in assay [1], the half-maximal inhibitory concentration (IC50) turned out to be 0.22 µM.

In the case of `Clc1ccc(CNc2nccc3c2[nH]c2ccccc23)cc1Cl`, in assay [1], the IC50 is 20 µM. This IC50 lies about 91-fold higher than the previous one.

`Cc1ccccc1CNc1nccc2c1[nH]c1ccccc12`: in assay [1], the IC50 worked out at 13 µM.

In assay [1], `c1ccc(-c2ccccc2CNc2cc3c(cn2)[nH]c2ccccc23)cc1` registered an IC50 of 3 µM.

`Clc1ccc(CNc2cc3c(cn2)[nH]c2ccccc23)cc1` returned an IC50 in assay [1] of 6.1 µM.

For `O=[N+]([O-])c1ccccc1CNc1cc2c(cn1)[nH]c1ccccc12`, in assay [1], the IC50 turned out to be 14 µM.

`COc1ccc(OC)c(CNc2cc3c(cn2)[nH]c2ccccc23)c1` yielded an IC50 in assay [1] of 6.1 µM. Against the preceding compound, the IC50 is about 2.3-fold lower.

For `COc1ccc(CNc2cc3c(cn2)[nH]c2ccccc23)cc1`, in assay [1], the IC50 is 20 µM.

Consider `COc1ccc(CNc2cc3c(cn2)[nH]c2ccccc23)c(OC)c1`, for which it took 4.8 µM to reach half-maximal inhibition in [1] (IC50).

Take `c1ccc(Oc2ccc(CNc3cc4c(cn3)[nH]c3ccccc34)cc2)cc1`: the IC50 in [1] came to 1.2 µM.

Consider `COc1cccc(CNc2cc3c(cn2)[nH]c2ccccc23)c1`, for which the IC50 in assay [1] was 0.79 µM.

Compound `c1ccc(CNc2nccc3c2[nH]c2ccccc23)cc1` showed an IC50 in [1] of 24 µM.

For `Cc1ccc(CNc2nccc3c2[nH]c2ccccc23)cc1`, in [1], 26 µM corresponded to half-maximal inhibition (IC50).

As to `Oc1ccc(CNc2cc3c(cn2)[nH]c2ccccc23)cc1`, the IC50 in assay [1] turned out to be 1.7 µM.

Turning to `Oc1ccccc1CNc1cc2c(cn1)[nH]c1ccccc12`, in assay [1], the IC50 worked out at 28 µM. Compared with the last compound, the IC50 is about 16-fold higher.

The compound `COc1ccc(CNc2cc3c(cn2)[nH]c2ccccc23)c(OC)c1OC` came in with an IC50 in [1] of 4 µM.

Regarding `COc1ccccc1CNc1nccc2c1[nH]c1ccccc12`, it took 15 µM to reach half-maximal inhibition in [1] (IC50).

`FC(F)(F)c1cccc(CNc2cc3c(cn2)[nH]c2ccccc23)c1`: the midpoint of inhibition in assay [1], the IC50, lay at 3.1 µM.

On to `Clc1ccc(CNc2nccc3c2[nH]c2ccccc23)cc1`, for which, in [1], the IC50 was found to be 18 µM. This IC50 is about 5.8-fold higher than that of the compound before.

Take `Clc1ccccc1CNc1cc2c(cn1)[nH]c1ccccc12`: half-maximal inhibition in [1] (IC50) was put at 1 µM. Compared with the last compound, the IC50 is about 18-fold lower.

For `Clc1ccccc1CNc1nccc2c1[nH]c1ccccc12`, inhibition in assay [1] was half-maximal at 19 µM (IC50). Against the preceding compound, the IC50 is about 19-fold higher.

The compound `FC(F)(F)c1ccc(CNc2cc3c(cn2)[nH]c2ccccc23)cc1` returned a concentration for half-maximal inhibition (IC50) in [1] of 47 µM.

In [1], `COc1ccc(CNc2cc3c(cn2)[nH]c2ccccc23)cc1OC` gave a half-maximal inhibitory concentration (IC50) above 100 µM.

As to `Oc1cccc(CNc2cc3c(cn2)[nH]c2ccccc23)c1`, the IC50 in [1] came to 0.92 µM. In other words, the sub-micromolar range.

For `Cc1ccccc1CNc1cc2c(cn1)[nH]c1ccccc12`, in assay [1], the IC50 was 0.3 µM. Compared with the last compound, the IC50 is about 3.1-fold lower.

With `c1ccc(Oc2cccc(CNc3cc4c(cn3)[nH]c3ccccc34)c2)cc1`, the Activity worked out at 19.2% in assay [2]; 15.6% in assay [4]; 15.4% in assay [5]; 21.2% in [7]; 18.4% in assay [8]; 8.4% in [9]. In addition, the Activity is 15.9% in assay [11]; 43.5% in assay [12]; 30% in [13]; 20.2% in assay [14]; “tde” with HeLa S3 [15]; 32.7% in [16]. In addition, the Activity in assay [18] stood at 65.9%; in assay [20], 50.1%; in assay [21], 9.52%; in [22], 9.72%; in assay [23], 19%. Besides, the result in the assay filed under Homo sapiens [3], in the assay listed under Homo sapiens [6], in the assay with HeLa S3 [10], in the assay with HeLa S3 [17] and with HeLa S3 [19] was Active. In assay [1], this compound displayed an IC50 of 0.074 µM.

Take `COc1ccc(CNc2nccc3c2[nH]c2ccccc23)cc1`: in assay [1], the IC50 came to 22 µM.

`c1ccc(COc2cccc(CNc3cc4c(cn3)[nH]c3ccccc34)c2)cc1`: 0.38 µM corresponded to half-maximal inhibition in assay [1] (IC50).

In turn, `COc1cccc(CNc2nccc3c2[nH]c2ccccc23)c1` had an IC50 in assay [1] of 24 µM.

`Clc1cccc(CNc2nccc3c2[nH]c2ccccc23)c1` yielded an IC50 in assay [1] of 20 µM.

Take `Cc1cccc(CNc2cc3c(cn2)[nH]c2ccccc23)c1`: in assay [1], the IC50 was 0.21 µM.

As to `COc1cccc(CNc2cc3c(cn2)[nH]c2ccccc23)c1OC`, the IC50 in assay [1] was 3.2 µM.

For the compound `FC(F)(F)c1ccccc1CNc1cc2c(cn1)[nH]c1ccccc12`, in assay [1], it took 6.7 µM to reach half-maximal inhibition (IC50).

On to `c1ccc(Oc2cccc(CNc3nccc4c3[nH]c3ccccc34)c2)cc1`, for which, in assay [1], half-maximal inhibition (IC50) required 2.3 µM.

Compound `c1ccc(-c2ccc(CNc3cc4c(cn3)[nH]c3ccccc34)cc2)cc1` came in with an IC50 in assay [1] above 30 µM.

For `c1ccc(Oc2ccc(CNc3nccc4c3[nH]c3ccccc34)cc2)cc1`, the IC50 in assay [1] was determined as 15 µM.

With `c1ccc(CNc2cc3c(cn2)[nH]c2ccccc23)cc1`, the IC50 in assay [1] was found to be 0.11 µM. Against the preceding compound, the IC50 is about 140-fold lower.

With `Cc1ccc(CNc2cc3c(cn2)[nH]c2ccccc23)cc1`, the IC50 in assay [1] came out at 6.2 µM.

Take `O=[N+]([O-])c1cccc(CNc2cc3c(cn2)[nH]c2ccccc23)c1`: the IC50 in [1] was above 30 µM.

`Clc1cccc(CNc2cc3c(cn2)[nH]c2ccccc23)c1` registered an IC50 in assay [1] of 0.83 µM.

As for `COc1ccccc1CNc1cc2c(cn1)[nH]c1ccccc12`, the IC50 in [1] turned out to be 0.8 µM.

`Cc1cccc(CNc2nccc3c2[nH]c2ccccc23)c1` displayed an IC50 in [1] of 22 µM.

The compound `COc1cccc(OC)c1CNc1cc2c(cn1)[nH]c1ccccc12` displayed an IC50 in assay [1] of 2.3 µM. Compared with the last compound, the IC50 is about 9.6-fold lower.

These data come from ChEMBL document CHEMBL1806388, “3-(3-Phenoxybenzyl)amino-β-carboline: a novel antitumor drug targeting α-tubulin” (Bioorg Med Chem Lett, 2011).
